Data as given in PubChem BioAssay AID488976 (Southern Research Specialized Biocontainment Screening …, 2010).
Active and inactive are the calls of the source.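 The calls were made as follows: active = cell viability under 70% at any tested concentration, a measure not printed in our tables; inactive = the rest.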

Tested on: HEp-2 viability, ATP luminescence
Assay: HEp-2 cell cytotoxicity, dose response, cytotoxicity control for RSV inhibitor project, ATP luminescence, purified and synthesized compounds (AID 488976)
Procedure, shortened: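 System: HEp-2 cells without virus / Compound dosing: 8 twofold steps, 0.39–50 µM, 0.5% DMSO / Times: 6 days with compound at 37 °C / Detection: CellTiter-Glo luminescence / Benchmarks: cell-only wells without compound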

SMILES | CC50
Cc1csc(NC(=O)c2cccnc2)n1 | > 50 µM (inactive)
Cc1ccc(NC(=O)C2CCCN2C(=O)c2ccccc2)c(C)c1 (configuration not stated) | > 50 µM (inactive)
Cc1ccc(NC(=O)C2CCCN2S(=O)(=O)c2cccc3cccnc23)c(C)c1 (configuration not stated) | 40.5 µM
Cc1ccc(NC(=O)C(C)NS(=O)(=O)c2cccc3cccnc23)c(C)c1 (configuration not stated) | > 50 µM (inactive)
Cc1ccc(NC(=O)CNS(=O)(=O)c2cccc3cccnc23)c(C)c1 | > 50 µM (inactive)
Cc1ccc(NC(=O)C2CCCN2S(C)(=O)=O)c(C)c1 (configuration not stated) | > 50 µM (inactive)
Cc1ccc(NC(=O)C2CCCN2S(=O)(=O)c2ccc3ncccc3c2)c(C)c1 (configuration not stated) | > 50 µM (inactive)
Cc1ccc(NC(=O)C2CCCN2S(=O)(=O)c2cccc3cnccc23)c(C)c1 (configuration not stated) | > 50 µM (inactive)
Cc1ccc(NC(=O)C2CCCN2C(=O)c2cccc3cccnc23)c(C)c1 (configuration not stated) | > 50 µM (inactive)
Cc1ccc(NC(=O)C2CCCN2S(=O)(=O)c2ccccc2)c(C)c1 (configuration not stated) | > 50 µM (inactive)
O=C(Nc1ccc(C(F)(F)F)cc1[N+](=O)[O-])O[C@H]1[C@H](Cc2ccccc2)NS(=O)(=O)[C@H]2C[C@@H]3C=C[C@]12O3 | 22.1 µM
Cc1ccc(NC(=O)[C@H]2CCCN2S(=O)(=O)c2cccc3cccnc23)c(C)c1 | 38 µM
CSc1ncccc1C(=O)Nc1nc(C(C)(C)C)cs1 | 28.7 µM
Cc1ccc(NC(=O)[C@@H]2CCCN2S(=O)(=O)c2cccc3cccnc23)c(C)c1 | 38.9 µM
Cc1ccc(NC(=O)C2CCCN2Cc2cccc3cccnc23)c(C)c1 (configuration not stated) | 13.3 µM
Cc1ccc(NC(=O)C2CCCN2S(=O)(=O)c2cccc3ccccc23)c(C)c1 (configuration not stated) | 17.8 µM
CSc1ncccc1C(=O)Nc1nc(C)cs1 | > 50 µM (inactive)
